Test results: ChEMBL document CHEMBL1154743, “A novel potent nicotinamide phosphoribosyltransferase inhibitor synthesized via click chemistry” (J Med Chem, 2010)
Active and inactive are the calls of the source. No cut-off for these calls is given here.

What was measured:
SH-SY5Y [1] = test: Cytotoxicity against human SH-SY5Y cells assessed as cell viability after 48 hrs by MTT assay relative to control in presence of nicotinamide; format: functional
SH-SY5Y [2] = test: Cytotoxicity against human SH-SY5Y cells assessed as reduction of total cellular NAD(P) level at 300 nM relative to control; format: functional; design: scale not given: the % may be the effect or the level left
Procedure, shortened: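 Total cellular NAD levels in SH-SY5Y cells screened at a single fixed concentration of 300 nM. Expressed relative to control, n = 10.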

SH-SY5Y [3] = test: Cytotoxicity against human SH-SY5Y cells assessed as reduction of total cellular NAD(P) level at 1 uM relative to control; format: functional; design: scale not given: the % may be the effect or the level left
SH-SY5Y [4] = test: Cytotoxicity against human SH-SY5Y cells assessed as cell viability after 48 hrs by MTT assay; format: functional, cell-based
Procedure, shortened: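 SH-SY5Y cells incubated with compound for 48 h and viability measured by MTT. Values are mean ± SEM of 8-12 determinations.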

SH-SY5Y [5] = test: Cytotoxicity against human SH-SY5Y cells assessed as reduction of total cellular NAD(P) level; format: functional, cell-based
SH-SY5Y [6] = test: Induction of autophagy in human SH-SY5Y cells assessed as LC3/phosphotidylethanolamine coupling after 40 hrs by Western blot analysis; format: functional, cell-based
Procedure, shortened: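 Western blot of LC3-I and LC3-II, with tubulin as reference, in untreated and treated cells exposed to 10 nM compound. Six independent experiments were run, using two LC3 antibodies from different sources.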

SMILES: NC(=O)c1cccnc1 [NIACINAMIDE]
- Activity (SH-SY5Y [1]): 31%

SMILES: O=C(CCCCCCn1cc(-c2cccnc2)nn1)Nc1ccccc1Cc1ccccc1
- Activity (SH-SY5Y [2]): 86.1%
- Activity (SH-SY5Y [3]): 28%

SMILES: O=C(CCCCCCCn1cc(-c2cccnc2)nn1)n1c2ccccc2c2ccccc21
- Activity (SH-SY5Y [2]): 12%
- IC50 (SH-SY5Y [4]): 0.0374 µM
- IC50 (SH-SY5Y [5]): 0.0171 µM

SMILES: O=C(/C=C/c1cccnc1)NCCCCC1CCN(C(=O)c2ccccc2)CC1 [DAPORINAD]
- IC50 (SH-SY5Y [4]): 0.0017 µM
- IC50 (SH-SY5Y [5]): 0.0005 µM
- Activity (SH-SY5Y [6]): Active

SMILES: O=C(CCCCCCCn1cc(-c2cccnc2)nn1)Oc1ccccc1-c1ccccc1
- Activity (SH-SY5Y [2]): 74.7%

SMILES: O=C(CCCCCCn1cc(-c2cccnc2)nn1)Nc1ccccc1Oc1ccccc1
- Activity (SH-SY5Y [2]): 81.3%
- IC50 (SH-SY5Y [4]): 0.12 µM
- Activity (SH-SY5Y [3]): 24.7%

SMILES: N#CCCCc1cn(-c2ccncc2)nn1
- Activity (SH-SY5Y [2]): 87.8%
- Activity (SH-SY5Y [3]): 31%

SMILES: O=C(CCCCCCCn1cc(-c2cccnc2)nn1)Nc1ccccc1Cc1ccccc1
- Activity (SH-SY5Y [2]): 75.2%
- IC50 (SH-SY5Y [4]): 0.072 µM
- Activity (SH-SY5Y [3]): 30%

SMILES: O=C(CCCCCCn1cc(-c2cccnc2)nn1)NCC(c1ccccc1)c1ccccc1
- Activity (SH-SY5Y [2]): 83.8%
- Activity (SH-SY5Y [3]): 16.8%

SMILES: O=C(CCCCCCn1cc(-c2cccnc2)nn1)Nc1ccccc1Cl
- Activity (SH-SY5Y [2]): 79.5%
- IC50 (SH-SY5Y [4]): 0.205 µM

SMILES: O=C(CCCCCCCn1cc(-c2cccnc2)nn1)NCC(c1ccccc1)c1ccccc1
- Activity (SH-SY5Y [2]): 11%
- IC50 (SH-SY5Y [4]): 0.097 µM
- Activity (SH-SY5Y [3]): 23%
- IC50 (SH-SY5Y [5]): 0.0492 µM

SMILES: O=C(CCCCCCCn1cc(-c2cccnc2)nn1)Nc1ccccc1Oc1ccccc1
- Activity (SH-SY5Y [2]): 87.9%
- IC50 (SH-SY5Y [4]): 0.037 µM
- Activity (SH-SY5Y [3]): 17.7%

SMILES: COc1ccccc1NC(=O)CCCCCCn1cc(-c2cccnc2)nn1
- Activity (SH-SY5Y [2]): 87.9%

SMILES: O=C(CCCCCCCCn1cc(-c2cccnc2)nn1)NCC(c1ccccc1)c1ccccc1
- Activity (SH-SY5Y [2]): 77.3%
- IC50 (SH-SY5Y [4]): 0.157 µM
- Activity (SH-SY5Y [3]): 32.3%

SMILES: O=C(CCCCCCCCn1cc(-c2cccnc2)nn1)Nc1ccccc1Oc1ccccc1
- Activity (SH-SY5Y [2]): 79.5%
- IC50 (SH-SY5Y [4]): 0.078 µM
- Activity (SH-SY5Y [3]): 22.6%

SMILES: O=C(CCCCCCCCn1cc(-c2cccnc2)nn1)Nc1ccccc1Cc1ccccc1
- Activity (SH-SY5Y [2]): 74.7%
- IC50 (SH-SY5Y [4]): 0.082 µM
- Activity (SH-SY5Y [3]): 13.1%

SMILES: O=C(CCCCCCn1cc(-c2cccnc2)nn1)Nc1ccccc1-c1ccccc1
- Activity (SH-SY5Y [2]): 88.2%
- IC50 (SH-SY5Y [4]): 0.056 µM
- Activity (SH-SY5Y [3]): 26.2%

SMILES: O=C(CCCCCCCCn1cc(-c2cccnc2)nn1)Nc1ccccc1-c1ccccc1
- Activity (SH-SY5Y [2]): 35.6%
- IC50 (SH-SY5Y [4]): 0.0146 µM
- Activity (SH-SY5Y [3]): 13%
- IC50 (SH-SY5Y [5]): 0.0844 µM
